Experimental data collected from several papers.
Compare with care: the assays were run in different laboratories. Values after ≈ are worked out from the molar mass of the structure shown.

SMILES	tested on	assay	system	conditions	measurement	value
NC(=O)c1ncn([C@@H]2O[C@H](CO)[C@@H](O)[C@H]2O)n1	Influenza A virus	viral replication, inhibitor, ELISA	MDCK, H1N1	24 h	IC50	3.44 µM
C[C@@H]1C[C@@H]([C@H](O)CC2CC(=O)NC(=O)C2)C(=O)[C@@H](C)C1	Fusarium solani	microbial growth, broth dilution			MIC	12 µg/mL (≈ 42.7 µM)
CC[C@H](C)C[C@H](C)CCCCCCCCC(=O)N[C@H]1C[C@@H](O)[C@@H](NCCN)NC(=O)[C@@H]2[C@@H](O)CCN2C(=O)[C@H]([C@H](O)CCN)NC(=O)[C@H]([C@H](O)[C@@H](O)c2ccc(O)cc2)NC(=O)[C@@H]2C[C@@H](O)CN2C(=O)[C@H]([C@@H](C)O)NC1=O	Pichia kudriavzevii	microbial growth, broth dilution	ATCC14243	48 h	MIC	4 µg/mL (≈ 3.66 µM)
N=C(CC(O)c1cc2c(F)cc(F)cc2c2cc(C(F)(F)F)ccc12)Nc1ccc(Br)cc1 (stereo not shown)	Plasmodium knowlesi	parasite growth, SYBR Green			IC50	0.0033 µM
CN[C@H](CC(C)C)C(=O)N[C@H]1C(=O)N[C@@H](CC(N)=O)C(=O)N[C@H]2C(=O)N[C@H]3C(=O)N[C@H](C(=O)N[C@H](C(=O)O)c4cc(O)cc(O)c4-c4cc3ccc4O)[C@H](O)c3ccc(c(Cl)c3)Oc3cc2cc(c3O[C@@H]2O[C@H](CO)[C@@H](O)[C@H](O)[C@H]2O[C@H]2C[C@](C)(N)[C@H](O)[C@H](C)O2)Oc2ccc(cc2Cl)[C@H]1O	Enterococcus	microbial growth, broth dilution	VRE		MIC	> 64 µg/mL
O=c1[nH]c(=O)n([C@H]2C[C@H](O)[C@@H](CO)O2)cc1F	Influenza A virus	viral replication, inhibitor, ELISA	MDCK, H1N1	24 h	IC50	30.2 µM
O=c1c2ccccc2[se]n1-c1ccccc1	Influenza A virus	viral replication	Vero, H1N1	48 h	IC50	1.57 µM
COC(=O)OCOc1c2n(ccc1=O)N([C@@H]1c3ccccc3SCc3c1ccc(F)c3F)[C@@H]1COCCN1C2=O	Influenza A virus	viral replication, inhibitor	MDCK, H1N1 WSN		EC50	0.000946 µM
O=C1c2ccccc2-c2c3c(cc4ccnc1c24)OCO3	HuCC-A1	cell growth or viability, MTT		75 h	IC50	10 µM
NC(=O)c1nc(F)c[nH]c1=O	Influenza A virus	viral replication, inhibitor	H1N1 PR/8		EC50	1.32 µM
CCN(CC)CCCC(C)Nc1ccnc2cc(Cl)ccc12 (stereo not shown)	Plasmodium knowlesi	parasite growth, SYBR Green			IC50	0.0195 µM
Nc1ncn([C@@H]2O[C@H](CO)[C@@H](O)[C@H]2O)c(=O)n1	Influenza A virus	viral replication, inhibitor, ELISA	MDCK, H1N1	24 h	IC50	3.42 µM
N.N.[Cl][Pt][Cl]	SU-DHL-8	cell growth or viability, ATP luminescence		10 µM, 72 h	inhibition	100%
